From the EternaBench riboswitch data

Assays:
MS2 coat protein [1] = assay: apparent Kd, MS2 coat protein; higher = weaker binding; RNA-MaP array
How it was run: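 RNA designs were transcribed from sequenced DNA templates on an Illumina sequencing chip and then incubated at room temperature with fluorescently labeled MS2 coat protein at 1.5 nM to 3 μM, with or without input ligand, in Tris-HCl pH 7.5 buffer containing KCl, MgCl2, BSA, DTT, tRNA and Tween20. Incubation lasted 0.8–1.5 h at the lowest protein concentrations and 10–20 min at the highest. Apparent Kd is the median of binding-curve fits made for each cluster. Designs measured on fewer than 10 clusters were excluded.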

MS2 coat protein [2] = assay: apparent Kd, MS2 coat protein; higher = weaker binding; RNA-MaP array; FMN 200 µM where present
How it was run: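 Stalled E. coli RNA polymerase produced the designs on Illumina sequencing-chip clusters. SNAP-549-labelled MS2 coat protein was added from 0.7 or 1.5 nM, doubling to 3 µM, without and then with constant ligand, in 100 mM Tris-HCl pH 7.5, 80 mM KCl, 4 mM MgCl2, BSA, DTT, yeast tRNA and Tween-20. The apparent Kd is the median of filtered per-cluster fits of green signal normalised to red-channel RNA signal and control-cluster median Fmax.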

[3] = designed as: ON switch for flavin mononucleotide, no ligand
[4] = ligand present: flavin mononucleotide, designed as: ON switch for flavin mononucleotide
[5] = designed as: OFF switch for flavin mononucleotide, no ligand
[6] = ligand present: flavin mononucleotide, designed as: OFF switch for flavin mononucleotide

| Sequence | apparent Kd (MS2 coat protein [2]; [5]) [nM] | apparent Kd (MS2 coat protein [2]; [6]) [nM] | also measured |
| --- | --- | --- | --- |
| AUAGUGCGGCUGAAGGAUAUGGAACCCGCGACAUGAGGAUCACCCAUGUACUUAAGCGACAUUUGCCAGAAGGUCAAGCAUUCCAU | – | – | apparent Kd (MS2 coat protein [1]; [3]): 13.3 nM; apparent Kd (MS2 coat protein [1]; [4]): 11.2 nM |
| AUCAAGUCAGGAUAUGAACUAAAGAUGGAAAACGUAGCAAAACAGAAGGGACAUGAGGAUCACCCAUGUGGAAG | – | – | apparent Kd (MS2 coat protein [1]; [5]): 19.9 nM; apparent Kd (MS2 coat protein [1]; [6]): 17 nM |
| UUUUAACAUGAGGAUCACCCAUGUGAGGAUAUCGAAAUUUAUAUUAAUAUUAUUUUAUCGAGAAGGCACAUUUU | 96.1 | 124 | – |
| UUUUAACAUGAGGAUCACCCAUGUGAGGAUAUCGAAAUUUAUAUUAAUAUUUAUAUAACGAGAAGGCACAUUUU | 68.4 | 90.1 | – |
| UUUUAACAUGAGGAUCACCCAUGUGAGGAUAUCGAAAUUUAUAUUAAUAUUUAUUUAACGAGAAGGCACAUUUU | 96.4 | 88.4 | – |
| UUUUAACAUGAGGAUCACCCAUGUGAGGAUAUCGAAAUUUAUAUUAAUAUUUAUUUAUCGAGAAGGCACAUUUU | 115 | 135 | – |
| UUUUAACAUGAGGAUCACCCAUGUGAGGAUAUCGAAAUUUAUAUUAAUAUUUUUAAUACGAGAAGGCACAUUUU | 47.2 | 73.6 | – |
| UUUUAACAUGAGGAUCACCCAUGUGAGGAUAUCGAAAUUUAUAUUAAUAUUUUUAUAUCGAGAAGGCACAUUUU | 92.8 | 78.4 | – |
| UUUUAACAUGAGGAUCACCCAUGUGAGGAUAUCGAAAUUUAUAUUUAUAUUUAUUAAUCGAGAAGGCACAUUUU | 132 | 162 | – |
| UUUUAACAUGAGGAUCACCCAUGUGAGGAUAUCGAUUUUUUUAUUAAUAUUAAUAAAACGAGAAGGCACAUUUU | 76.2 | 75.9 | – |
| UUUUACAUAGGAUAUAGUUUCUUUUACAUGAGGAUCACCCAUGUCUCUCCUCUCUCUCUUCUAGAAGGAUGUUUCU | 80.1 | 72 | – |
| UUUUACGUUUCGUAGCAGUGUCAUCGAGAAGGCCCUGACAUGAGGAUCACCCAUGUUGUUACAUGGGAGGAUAUCGAUGAUUUU | – | – | apparent Kd (MS2 coat protein [2]; [3]): 16.4 nM; apparent Kd (MS2 coat protein [2]; [4]): 5.21 nM |
| UUUUAGAUCCGAGGAUAUACAAUCCGGAAACGGUACAUGAGGAUCACCCAUGUAGAAGGCGGAUCUACAGGUACUAAAGUAUUU | 10 | 8.84 | – |
| UUUUCGAACCGAGGAUAUCCUUAUAAGAAACAUGAGGAUCACCCAUGUAAAGGGAAUUAUUUGAAGGAGAAGGCGGAUUUUGUU | – | – | apparent Kd (MS2 coat protein [2]; [3]): 50.1 nM; apparent Kd (MS2 coat protein [2]; [4]): 32 nM |
| UUUUCUUUUGUGAGGAUAUACUUCUUUUUUUUUUUGUAGAAGGCACAUGAGGAUCACCCAUGUUUUCUUUUCUG | 18.9 | 21.8 | – |
| UUUUUACGAGGAUAUCGAUUGUGGUACAUGAGGAUCACCCAUGUAUGUGAUAUUGUAUUUCGAGAAGGCGUUCAGU | 19.3 | 17.8 | – |
| UUUUUACUUGCAGGAUAUGGAGACAUGAGGAUCACCCAUGUAUGAUAAGCUAAAUUAUGCUGUGGCCAGAAGGGUAUUAUUCUU | – | – | apparent Kd (MS2 coat protein [2]; [3]): 63.2 nM; apparent Kd (MS2 coat protein [2]; [4]): 57.4 nM |
| UUUUUGAAGCUUCGUUAAUACAGUUAGGAUAUGAGAGACAUGAGGAUCACCCAUGUGCAUGUUGAUUAGAAGGAACAACUAUCU | 20.1 | 17.4 | – |
| UUUUUGCUAUAUACAUGAGGAUCACCCAUGUCCACUGACAGACAGGAUAUCCUUAGAAACUAGCAGGAGAAGGGUCAGUCAUAC | – | – | apparent Kd (MS2 coat protein [2]; [3]): 487 nM; apparent Kd (MS2 coat protein [2]; [4]): 69 nM |
| UUUUUGUAAGAGAAGGAGGACUUCAUGAGGAUCACCCAUGUGUUAGUACUUAGGAUAUUUGACAACAUGAGGAUCACCCAUGUC | – | – | apparent Kd (MS2 coat protein [2]; [3]): 72 nM; apparent Kd (MS2 coat protein [2]; [4]): 70.1 nM |
| UUUUUGUCAGGAUAUACGUAGUAGAACAAUAGUACUACUACGUAGAAGGGACAUGAGGAUCACCCAUGUUCCUC | 14.8 | 30.9 | – |
| UUUUUGUCAGGAUAUCCACCCACCACCUUCGGGUGGUGGGUGGAGAAGGGACAUGAGGAUCACCCAUGUAGUUU | 74.6 | 221 | – |
| UUUUUGUGAGGAUAUACGUAGUAGAACAAUAGUACUACUACGUAGAAGGCACAUGAGGAUCACCCAUGUUCCUC | 47.6 | 339 | – |
| UUUUUGUGAGGAUAUCAGUAGUAAAAAAAUAAAAUUACUACUGAGAAGGCACAUGAGGAUCACCCAUGUUUUUC | 38.2 | 117 | – |
| UUUUUGUGAGGAUAUCAGUAGUAAAAUAAAUAAAUUACUACUGAGAAGGCACAUGAGGAUCACCCAUGUUCCUU | 14 | 30.3 | – |
| UUUUUGUGAGGAUAUGCAAUAUCUUCUAUUUAUUAUUAAUUGCAGAAGGCACAUGAGGAUCACCCAUGUAUUUU | 19.2 | 24.2 | – |
| UUUUUUUUACAGAAGGGAAUCAUGAUUUUUUGUUUUUACAUGAGGAUCACCCAUGUUUAUCUUUUUCAGGAUAUGUAUUUUUUU | – | – | apparent Kd (MS2 coat protein [2]; [3]): 61.3 nM; apparent Kd (MS2 coat protein [2]; [4]): 32 nM |
